hERG rescue = compounds protecting human hERG from proarrhythmic drug block | CHO-hERG, FluxOR thallium flux, dofetilide IC70 present | activation (rescue from dofetilide block), less the hit threshold, % at 10 µM | 310,000 compounds, 0.51% hits;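 active = activation above the mean of controls blocked by dofetilide plus 5 SD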;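 note: thallium influx through hERG after potassium depolarization seen as dye fluorescence rise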
KCNQ1 act = human KCNQ1 channel potentiation or activation; P51787; CHO-K1 KCNQ1, thallium flux FluxOR fluorescence; stronger effect = higher value; B-score at 10 µM; 310,000 compounds, 0.35% hits; AID 2648;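 active = fluorescence ratio B-score, a plate-corrected score, at least three library SD, with initial intensity B-score within 5 SD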
Target sequence (P51787 whole entry, looked up): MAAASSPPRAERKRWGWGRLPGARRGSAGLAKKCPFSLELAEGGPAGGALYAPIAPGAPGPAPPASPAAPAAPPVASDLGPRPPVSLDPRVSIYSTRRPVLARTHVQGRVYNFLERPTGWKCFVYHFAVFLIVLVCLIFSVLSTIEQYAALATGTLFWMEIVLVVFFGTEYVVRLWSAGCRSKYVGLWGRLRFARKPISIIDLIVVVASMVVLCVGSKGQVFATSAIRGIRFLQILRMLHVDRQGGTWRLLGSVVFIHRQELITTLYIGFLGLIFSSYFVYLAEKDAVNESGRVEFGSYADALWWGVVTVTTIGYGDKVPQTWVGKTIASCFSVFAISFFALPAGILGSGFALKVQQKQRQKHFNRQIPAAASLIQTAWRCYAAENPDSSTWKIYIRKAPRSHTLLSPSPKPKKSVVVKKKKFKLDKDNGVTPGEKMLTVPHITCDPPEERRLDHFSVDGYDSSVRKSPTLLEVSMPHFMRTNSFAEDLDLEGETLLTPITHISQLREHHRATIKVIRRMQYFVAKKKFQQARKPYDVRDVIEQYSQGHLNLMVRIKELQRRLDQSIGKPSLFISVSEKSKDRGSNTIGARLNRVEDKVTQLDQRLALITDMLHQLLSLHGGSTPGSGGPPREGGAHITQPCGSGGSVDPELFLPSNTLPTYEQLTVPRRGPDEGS
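Medium – assay buffer, equal DMSO in all wells · Material – CHO-K1 cell line with stable KCNQ1 potassium channel expression · Signal – kinetic FluxOR thallium fluorescence, 10-s 1-Hz baseline, 110-s post-stimulus read · Compound – single concentration per compound, DMSO matched to controls · Schedule – 37 °C overnight plating, 90-min dark dye load, 20-min compound pretreatment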
KCNQ1 inh = inhibitors of human KCNQ1 potassium channel. P51787. CHO-K1 KCNQ1, FluxOR thallium flux fluorescence; stronger effect = higher value. B-score at 10 µM. 310,000 compounds, 1.3% hits. AID 2642;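 active = compounds whose thallium flux B-score, printed positive for inhibition, exceeds three library SD while starting fluorescence stays within three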;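 note: channel opened by potassium depolarization with thallium stimulus after 20 min compound exposure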
KCNK9 block = human KCNK9 channel inhibition; Q9NPC2; HEK293 KCNK9, FluxOR thallium flux fluorescence; stronger effect = lower value; B-score at 10 µM; 310,000 compounds, 1.2% hits; AID 488922;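 active = ratio B-score over 3 SD below the library mean, with starting fluorescence within 5 SD of its mean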;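 note: negative B-score means less thallium flux so channel inhibition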
KCNK3 inh = human KCNK3 channel inhibition, primary screen | O14649 | CHO-KCNK3 thallium flux, FluxOR fluorescence; stronger effect = lower value | B-score at 10 µM | 340,000 compounds, 0.84% hits;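 active = B-score under library mean minus 4 SD, starting fluorescence ratio at most library mean plus 5 SD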;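 note: more negative B-score means stronger inhibition of thallium flux through KCNK3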
* = called active by the depositor; i = inactive; nt = not tested or not shown. Rows were chosen to be rich in hits. Some 3.1% of all compounds tested hit in one or more screens of this group.

SMILES | hERG rescue | KCNQ1 act | KCNQ1 inh | KCNK9 block | KCNK3 inh
CCOC(=O)c1c(NC(=O)CSc2nnc(-c3ccco3)o2)sc(C)c1C | -4.9 | i | i | i | i
Cc1ccc(C)c(-n2c(-c3ccc(Br)cc3)csc2=NC(=O)c2ccccc2F)c1 | -4.6 | i | i | -7.74* | i
O=c1c2ccccc2ncn1CCCSc1ccc(Cl)cc1 | -6.9 | i | i | i | i
CC(C)CCOP(=O)(c1ccccc1)c1ccccc1 | -7.3 | i | i | -6.75* | i
CC(NCC(O)COCCC12CC3CC(CC(C3)C1)C2)c1ccccc1 (stereo unspecified) | -18.2 | i | 8* | i | i
COc1ccc2nc(SCC(=O)NCC(F)(F)F)[nH]c2c1 | 5.2* | i | i | i | i
CC(C)c1ccc(C2C3=C(CC(C)(C)CC3=O)NC3=C2C(=O)c2ccccc23)cc1 (stereo unspecified) | -6.6 | i | 11* | i | i
Nc1c(C(=O)NCC2CCCO2)sc2nc3c(c(-c4ccco4)c12)CC/C3=C\c1ccco1 (stereo unspecified) | nt | nt | nt | nt | -12.1*
COc1cc(NC(=O)OCc2ccccc2)c2ncccc2c1 | nt | nt | nt | nt | -10.8*
Cc1ccc(C)c(CNc2ccc(S(=O)(=O)N3CCCCC3)cc2)c1 | nt | nt | nt | nt | i
O=C(N/N=C(\c1ccccc1)c1cccnc1)c1cc(O)ccc1O | -3.3 | i | i | i | nt
COc1cccc(C(C)NC(=O)Nc2cc(Cl)ccc2OC)c1 (stereo unspecified) | -12.5 | i | i | i | i
CC(=O)c1ccc(NC(=O)C(C)N(C)CC(=O)Nc2ccc(Cl)cc2)cc1 (stereo unspecified) | -3.2 | i | i | i | i
O=C(NCc1ccccc1CN1CCCC1)c1ccc(Cl)c(S(=O)(=O)N2CCCC2)c1 | nt | nt | nt | nt | i
CS(=O)(=O)N(CC(=O)NCCSc1ccccn1)c1cccc2ccccc12 | -0.4 | i | i | i | i
COc1ccc([C@H]2/C=C\CN(S(=O)(=O)c3ccc4ccccc4c3)[C@@H](C)C(=O)N2Cc2ccc(F)cc2)cc1 | -18.3 | i | i | -7.76* | i
Cc1cccc(OC(=O)NCCOC(=O)N(O)c2ccc(Cl)cc2)c1 | -9.6 | i | 6* | i | i
NC(=O)c1ccccc1OCCOc1ccc(Br)cc1 | -0.9 | i | i | i | i
CCOc1ccc2c3c(c(=O)oc2c1OCC)CCCC3 | -4.1 | i | i | -7.27* | i
CCOc1cc(C)cc2oc(=O)cc(-c3ccccc3)c12 | -12.1 | i | i | -6.97* | i
N#CC(C(=O)NC1CC1)c1nc2ccccc2nc1N1CCN(C/C=C/c2ccccc2)CC1 (stereo unspecified) | -17.0 | i | 6* | i | i
O=C(COc1ccccc1F)Nc1c2c(nn1-c1ccccc1)CS(=O)(=O)C2 | -11.0 | i | i | i | i
COCCCNC(=O)c1nc2ccccc2c(=O)n1NC(=O)Nc1c(Cl)cccc1Cl | -7.4 | i | i | i | i
O=c1cc(CN2CCN(C/C=C/c3ccccc3)CC2)c2cc(O)c(-c3ccccc3)cc2o1 | -10.2 | i | i | i | i
COc1cc(C=C(c2nc3ccccc3s2)c2nc3ccccc3s2)ccc1O | -14.4 | i | 6* | i | i
SMILES | hERG rescue | KCNQ1 act | KCNQ1 inh | KCNK9 block | KCNK3 inh
O=C(O)c1ccc(NC(=S)NC(=O)c2cccc(COc3ccccc3)c2)cc1 | -9.9 | i | 6* | i | i
O=C(OCCOc1ccccc1F)c1cccc(S(=O)(=O)N2CCOCC2)c1 | nt | nt | nt | nt | i
CN(C(=O)COC(=O)/C=C/c1ccc(F)cc1)c1c(N)n(Cc2ccccc2)c(=O)[nH]c1=O | -16.0 | i | i | i | i
Cc1cc(N/N=C/c2cccc(F)c2)nc(NCc2ccccc2)n1 | -31.0 | i | 8* | i | i
O=C(c1ccc2c3c(cccc13)CC2)C1CCCN(C(=O)c2ccc[n+]([O-])c2)C1 (stereo unspecified) | -13.7 | i | i | i | i
CCCN1C(=O)/C(=C/c2ccc(C)s2)NC1=S | 31.6* | 32* | i | i | i
O=C(NC(=S)Nc1ccccc1N1CCCCC1)c1ccc(F)cc1Cl | 0.3 | 10* | i | i | i
CCc1c(C)[nH]n(-c2nc(-c3ccccc3)cs2)c1=O | -4.8 | i | i | i | i
Cc1c(-c2ccn[nH]2)cc(NC(=O)c2ccc(Cl)cc2)c(=O)n1N | 5.0* | i | i | i | i
CC1=CC2=NC(=O)/C(=C\c3cccn3CCOc3cccc(C)c3)C(=N)N2O1 | -14.5 | i | i | -6.98* | i
Cc1c(C(=O)NCCSCc2ccc(Cl)cc2Cl)cccc1[N+](=O)[O-] | 10.0* | i | i | i | i
Nc1ncnc2c1ncn2[C@@H]1O[C@H](CNC(=O)[C@H]2CCC(=O)N2)[C@@H](O)[C@H]1O | nt | nt | nt | nt | i
CCN(CC)c1ccc(/C=c2\sc3nc4ccccc4n3c2=O)c(O)c1 | -36.1 | i | 9* | i | i
COc1cccc(CN(C)C(=O)CCNC(=O)c2ccco2)c1 | nt | nt | nt | nt | i
N#C/C(=C/c1ccc(N2CCCCC2)o1)C(=O)Nc1ccc(Cl)cc1 | -13.3 | i | i | i | i
CC(/C=C1\SC(=S)N(CC(=O)O)C1=O)=C\c1ccccc1 | -4.6 | i | i | i | i
CCC(=O)Nc1ccc(C(=O)CSc2nc3ccccc3cc2CC)cc1 | -8.3 | i | i | -7.18* | i
CCN(CC)c1ccc(/C=C(/C#N)c2nc3ccc(C)cc3[nH]2)c(OC(C)C)c1 | -38.3 | i | 9* | i | i
Cc1ccc(NC(=O)CSC(N)=O)cc1Cl | -4.6 | i | i | -13.5* | i
COc1ccc(-c2csc(NC(=S)NC(=O)c3cc4ccccc4o3)n2)cc1Br | -0.3 | i | i | i | i
CC[C@H](C)[C@@H](CNC)NC[C@@H](Cc1ccc(O)cc1)NCC(C)(C)C | -10.4 | i | i | i | i
O=[N+]([O-])c1ccccc1C1Nc2cccc3cccc(c23)N1 | -10.8 | i | 6* | i | i
CCOC(=O)c1c(NC(=O)CSc2nnc(-c3ccccc3)n2CC)sc(C(C)=O)c1C | -4.2 | i | i | i | i
c1ccc(-c2cncn2-c2ccccc2)cc1 | -13.3 | i | i | i | i
Cc1ccccc1NC(=O)c1ccc2c(c1)OCCO2 | -4.0 | i | i | i | i
CCS(=O)(=O)n1nc(-c2ccc(Cl)cc2)nc1SCc1ccccc1 | -15.5 | i | 10* | i | nt
CCCn1c(N)c(N(CCOC)C(=O)CSc2c(Cl)cccc2Cl)c(=O)[nH]c1=O | nt | nt | nt | nt | i
Cc1nc(NCCc2ccc(O)cc2)c2nnn(Cc3ccccc3)c2n1 | 9.1* | i | i | i | i

Screening results (PubChem)
